The values that follow come from ChEMBL document CHEMBL4007401, “Lynamicin D an antimicrobial natural product affects splicing by inducing the expression of SR protein kinase 1” (2017).

Experiment [1] deals with HeLa. Description: Modulation of SRPK1 pre-mRNA splicing in human HeLa cells assessed as effect on intracellular localization of SRPK1 at 30 uM after 24 hrs by DAPI staining based immunofluorescence microscopic method. In kind it is cell-based.
The test system of experiment [2] is HeLa. Nature of the experiment: Cytotoxicity against human HeLa cells assessed as cell viability at 30 uM after 48 hrs by MTT assay relative to control. In kind it is functional. The following applies: read-out: Activity. A digest of the protocol:
(§1)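 Cells seeded at 10^4 per well, exposed 24 h later to lynamicin D (0-20 µM in methods; 30 µM stated in results) for 48 h. Then 4 h with 0.5 mg/ml MTT, crystals dissolved in 10% SDS in 0.01 N HCl, A570 read. Blanked against DMSO; medium-only cells = 100% viability. Means ±SE, three independent experiments.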

Experiment [3] concerns A549. Description: Modulation of SRPK1 pre-mRNA splicing in human A549 cells assessed as increase in SRPK1 pre-mRNA level at 10 to 30 uM after 24 hrs by RT-PCR method relative to control. In kind it is cell-based. An outline of the steps:
(§2)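 Total RNA from cells treated 24 h or control taken with TRIZOL. 1 µg reverse transcribed with random hexamers. SRPK1 amplified 27 cycles (95 °C 40 s, 66 °C 40 s, 72 °C 60 s); actin reference annealed at 60 °C. Products on 1% agarose, ethidium bromide. SRPK1/actin ratio by densitometry.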

Experiment [4] has as its system A549. Nature of the experiment: Cytotoxicity against human A549 cells assessed as cell viability at 30 uM after 48 hrs by MTT assay relative to control. In kind it is functional. The note with it: A549, 48 h, read-out: Activity. A digest of the protocol: as §1
For experiment [5], the system named is HeLa. Description: Modulation of alternative splicing of SRp20 exons […] pre-mRNA (unknown origin) expressed in human HeLa cells assessed as inclusion of exon-4 up to 20 uM after 24 hrs by ethidium bromide staining based agarose gel electrophoresis method. In kind it is cell-based. A digest of the protocol:
(§3)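 HeLa (2 x 10exp4) transfected with 0.5 µg pSMN2 (exons 6-8) or pSRp20 (exons 3-5), or 1 µg pSVIRB (rat insulin exons 1-3). After 4 h, medium replaced with lynamicin D (0-20 µM; results cite 10, 20, 30 µM) or DMSO. RNA at 24 h, 1 µg RT, 30 PCR cycles, annealing 60 °C (SRp20 55 °C). Agarose gels; upper/lower band ratio. Means ±SE, n=3.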

Experiment [6] has as its system HeLa. Description: Modulation of constitutive splicing of rat insulin exons 1 to 3 pre-mRNA expressed in human HeLa cells assessed as retention of introns up to 20 uM after 24 hrs by ethidium bromide staining based agarose gel electrophoresis method.
Experiment [7] concerns HeLa. Nature of the experiment: Modulation of constitutive splicing of rat insulin exons 1 to 3 pre-mRNA expressed in human HeLa cells assessed as retention of introns up to 20 uM after 24 hrs by ethidium bromide staining based agarose gel electrophoresis method. In kind it is cell-based. An outline of the steps: as §3
Experiment [8] in a line: Modulation of alternative splicing of SRp20 exons […] pre-mRNA (unknown origin) expressed in human T98G cells assessed as inclusion of exon-4 up to 20 uM after 24 hrs by ethidium bromide staining based agarose gel electrophoresis method. In kind it is cell-based.
The species entered for a further experiment is Rattus norvegicus. Nature of the experiment: Modulation of constitutive splicing of rat insulin exons 1 to 3 pre-mRNA expressed in human T98G cells assessed as retention of introns up to 20 uM after 24 hrs by ethidium bromide staining based agarose gel electrophoresis method. In kind it is cell-based.
Another experiment deals with HeLa (Homo sapiens). Nature of the experiment: Modulation of alternative splicing of SRp20 exons […] pre-mRNA (unknown origin) expressed in human HeLa cells assessed as inclusion of exon-4 up to 20 uM after 24 hrs by ethidium bromide staining based agarose gel electrophoresis method.
Experiment [9] has as its system HeLa. Description: Modulation of SRPK1 pre-mRNA splicing in human HeLa cells assessed as increase in SRPK1 protein level at 10 to 30 uM after 24 hrs by Western blot method relative to control. In kind it is cell-based. An outline of the steps:
(§4)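 Lysis in 1% Triton X-100, 20 mM Hepes-KOH pH 7.5, 150 mM NaCl, 1 mM PMSF, 30 min on ice, needle-sheared, spun 13,000 g 15 min. Equal protein on 10% SDS-PAGE. Endogenous SRPK1 probed with mouse monoclonal anti-SRPK1, GAPDH as loading control, AP secondary with BCIP/NBT; SRPK1/GAPDH by densitometry.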

Experiment [10] relates to A549. Description: Modulation of SRPK1 pre-mRNA splicing in human A549 cells assessed as increase in SRPK1 protein level at 10 to 30 uM after 24 hrs by Western blot method relative to control. In kind it is cell-based. A digest of the protocol:
as §4
Background: In western blotting, separated proteins are transferred to a membrane and probed.

The target of experiment [11] is SRSF protein kinase 1 (Homo sapiens) (UniProt Q96SB4). Description: Inhibition of GST-tagged SRPK1 (unknown origin) at 5 to 30 uM using GST-LBRNt (62 to 92 residues) as substrate by SDS-PAGE based autoradiography. A digest of the protocol: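 Radioactive kinase reaction, 25 µL: 12 mM Hepes pH 7.5, 10 mM MgCl2, 25 µM ATP, 0.5 µg recombinant GST-SRPK1, 1 µg GST-LBRNt(62-92) (LBR N-terminal RS-containing fragment) as substrate. Lynamicin D 0-30 µM or SRPIN340 5 µM. Products run on 12% SDS-PAGE, Coomassie-stained and autoradiographed; incorporation measured by excising bands and scintillation counting.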

The subject of experiment [12] is HeLa. Nature of the experiment: Modulation of SRPK1 pre-mRNA splicing in human HeLa cells assessed as increase in SRPK1 pre-mRNA level at 10 to 30 uM after 24 hrs by RT-PCR method relative to control. In kind it is cell-based. An outline of the steps: as §2
For experiment [13], the system named is HeLa. Description: Modulation of alternative splicing of SMN2 exons 6 to 8 pre-mRNA (unknown origin) expressed in human HeLa cells assessed as inclusion of exon-7 up to 20 uM after 24 hrs by ethidium bromide staining based agarose gel electrophoresis method. In kind it is cell-based. An outline of the steps: as §3
The species entered for experiment [14] is Homo sapiens. Description: Modulation of SRPK1 pre-mRNA splicing in human T98G cells assessed as increase in SRPK1 pre-mRNA level at 10 to 30 uM after 24 hrs by RT-PCR method relative to control. In kind it is cell-based. A digest of the protocol:
as §2

For experiment [15], the system named is A549. Nature of the experiment: Modulation of constitutive splicing of rat insulin exons 1 to 3 pre-mRNA expressed in human A549 cells assessed as retention of introns up to 20 uM after 24 hrs by ethidium bromide staining based agarose gel electrophoresis method. In kind it is cell-based.
A further experiment concerns T98G. Nature of the experiment: Cytotoxicity against human T98G cells assessed as cell viability at 30 uM after 48 hrs by MTT assay relative to control. In kind it is functional. The following applies: read-out: Activity. An outline of the steps: as §1
For orientation: Tetrazolium assays rely on reduction of a dye to a coloured formazan, in cell work by metabolically active cells.

The species named for experiment [16] is Homo sapiens. Nature of the experiment: Modulation of SRPK1 pre-mRNA splicing in human T98G cells assessed as increase in SRPK1 protein level at 10 to 30 uM after 24 hrs by Western blot method relative to control. In kind it is cell-based. A digest of the protocol:
as §4

The source made the active and inactive calls. The rule behind the calls is not given here.

Sequence of SRSF protein kinase 1 (Homo sapiens) (Q96SB4 whole entry, the tested form may be a part): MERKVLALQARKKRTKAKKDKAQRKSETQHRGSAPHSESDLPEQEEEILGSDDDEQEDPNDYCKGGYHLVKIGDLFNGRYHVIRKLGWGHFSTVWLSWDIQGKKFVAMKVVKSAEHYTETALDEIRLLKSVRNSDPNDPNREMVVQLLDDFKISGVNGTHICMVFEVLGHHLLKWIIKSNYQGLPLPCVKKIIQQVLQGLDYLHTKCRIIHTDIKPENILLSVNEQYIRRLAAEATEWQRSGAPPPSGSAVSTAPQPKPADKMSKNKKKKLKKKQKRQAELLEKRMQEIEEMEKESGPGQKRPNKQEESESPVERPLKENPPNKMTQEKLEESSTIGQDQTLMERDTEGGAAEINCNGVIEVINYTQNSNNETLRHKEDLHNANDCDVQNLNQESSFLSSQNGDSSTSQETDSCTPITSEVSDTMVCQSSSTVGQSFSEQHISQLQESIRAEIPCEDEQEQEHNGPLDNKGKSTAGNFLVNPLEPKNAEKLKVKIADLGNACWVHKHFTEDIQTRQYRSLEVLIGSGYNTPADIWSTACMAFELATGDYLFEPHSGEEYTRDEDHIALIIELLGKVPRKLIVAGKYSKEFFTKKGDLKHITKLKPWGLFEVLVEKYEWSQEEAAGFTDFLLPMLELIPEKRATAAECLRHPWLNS

Regarding `COC(=O)c1[nH]c(C(=O)OC)c(-c2c[nH]c3ccc(Cl)cc23)c1-c1c[nH]c2ccc(Cl)cc12` [LYNAMICIN D], the result with HeLa [1] was inactive. Also, the viability at 30 µM with HeLa [2] turned out to be 82%; in the experiment on A549 [4], 88%; in the experiment with T98G it was 91%. The outcome (with A549 [3]; in the experiment with HeLa [5]; in the experiment with HeLa [6]; in the experiment with HeLa [7]; in [8]; in the experiment listed under Rattus norvegicus) was Active. The result in the experiment on HeLa (Homo sapiens), in the experiment on A549 [10], with HeLa [13], in the experiment listed under Homo sapiens [14], in the experiment with A549 [15] and in the experiment listed under Homo sapiens [16] was Active. Besides, the fold change (FC) came to 1.9 with HeLa [9] and 3 in the experiment on HeLa [12]. Moreover, in experiment [11], the inhibition entry is “inactive”.
